The values below come from PubChem BioAssay.

Calls of active or inactive are those of the source.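 Rule for the calls, unless noted: active = visually confirmed hit in the image check and inhibition above 20%; inconclusive = visually confirmed hit but inhibition not above 20%; inactive = no visual hit in the image check.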

Test [1] can be described thus: inhibitors of TNFa-induced NFkB p65 translocation, primary screen, imaging, HUVEC, MLSMR starter and 10KST1 sets (AID 438;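 active = inhibition above 20% together with a positive visual image hit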;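 note: compound added about 3h40 before a 20 min TNFalpha stimulation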;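 for inhibition: signal is the nuclear over cytoplasmic p65 intensity ratio per well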). The settings on record: HUVEC TNFa-induced p65 nuclear translocation; cell count: measured here: nuclei count (cytotoxicity indicator), at 2.08 µM; inhibition: at 2 µM, stronger effect = higher value, 0% TNFa-plus-vehicle, 100% no-TNFa wells.
The nature of test [2]: inhibitors of mutant huntingtin aggregation, primary screen, imaging, exon1htt(103Q)mCFP cells, high-content imaging (AID 483;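 active = visual image review flags a hit and inhibition of aggregation exceeds 20%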;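 note: compound exposure lasted 3 days before fixation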;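 for nuclei count: percent of the per-plate median nuclei count of sample wells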). The settings on record: exon1htt(103Q)mCFP cell line, aggregate imaging, at 2 µM; inhibition of aggregation: stronger effect = higher value; nuclei count: measured here: cell count, toxicity.
Test [3] in a line: inhibitors of E-selectin induction by TNFa, primary screen, imaging, HUVEC, immunofluorescence, MLSMR starter and 10KST1 sets (AID 487).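 For inhibition: signal is fraction of cell area covered by stained E-selectin grains.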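 For nuclei count: 100% = median nuclei count of all wells on the same plate.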 The conditions noted are these: HUVEC TNFalpha-induced E-selectin immunofluorescence imaging, at 2 µM; inhibition: stronger effect = higher value; nuclei count: measured here: cell number, toxicity.
Test [4] deals with Voltage-gated potassium channel subunit beta-2 (Rattus norvegicus) (UniProt P62483). Put plainly: KvBeta enzyme negative modulators, primary screen, biochemical, NADPH fluorescence (AID 622;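 active = fluorescence slope higher than the sample average by over 3 SD, cut at about -0.22 in these data, passing the limit was not always enough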;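 note: slope of raw intensity against log time taken from 70 to 1610 s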). The settings on record: recombinant KvBeta, 4-cyanobenzaldehyde reduction, at 10 µM, stronger effect = higher value.
Sequence of Voltage-gated potassium channel subunit beta-2 (Rattus norvegicus) (P62483 whole entry, looked up): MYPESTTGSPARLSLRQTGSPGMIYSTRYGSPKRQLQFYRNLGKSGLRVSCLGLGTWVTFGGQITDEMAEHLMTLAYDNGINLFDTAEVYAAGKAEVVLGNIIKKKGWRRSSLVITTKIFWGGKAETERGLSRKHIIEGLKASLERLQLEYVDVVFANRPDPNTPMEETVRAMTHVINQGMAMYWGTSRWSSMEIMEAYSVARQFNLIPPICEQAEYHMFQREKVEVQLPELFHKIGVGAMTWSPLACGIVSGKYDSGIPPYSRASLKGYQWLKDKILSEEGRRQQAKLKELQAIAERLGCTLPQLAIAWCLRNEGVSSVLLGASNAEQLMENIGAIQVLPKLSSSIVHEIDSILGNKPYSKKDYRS
Test [5] shares this target. Put plainly: KvBeta positive modulators, primary screen, biochemical, NADPH fluorescence (AID 623;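 active = NADPH fluorescence slope more negative than the mean of all samples by about 3 SD, 99.7% confidence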;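 note: fluorescence intensity change per second fitted from 20 to 320 s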). The settings on record: Recombinant KvBeta, NADPH fluorescence decrease slope, 10 min; at 10 µM; stronger effect = lower value.
In test [6] the target is Muscarinic acetylcholine receptor M4 (Homo sapiens) (UniProt P08173). The test can be described thus: compounds altering M4/GIRK thallium flux, either direction, primary screen, M4 allosteric agonist project, cell-based, HEK293 M4/GIRK, BTC-AM (AID 625;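 active = fluorescence slope after compound addition differing from the mean of all tested samples at 99.7% confidence, mostly higher but some lower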;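 note: thallium influx through GIRK channels coupled to M4 in HEK293 cells with BTC-AM dye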). The conditions noted are these: at 10 µM, actives lie on both sides. The method in brief: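 Assay system: HEK293 cells with M4 receptor and GIRK channels / Controls: carbachol and DMSO controls / Schedule: 1 h dye loading, 2 min kinetic read / Technique: kinetic fluorescence with BTC-AM dye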
Sequence of Muscarinic acetylcholine receptor M4 (Homo sapiens) (P08173 whole entry, looked up): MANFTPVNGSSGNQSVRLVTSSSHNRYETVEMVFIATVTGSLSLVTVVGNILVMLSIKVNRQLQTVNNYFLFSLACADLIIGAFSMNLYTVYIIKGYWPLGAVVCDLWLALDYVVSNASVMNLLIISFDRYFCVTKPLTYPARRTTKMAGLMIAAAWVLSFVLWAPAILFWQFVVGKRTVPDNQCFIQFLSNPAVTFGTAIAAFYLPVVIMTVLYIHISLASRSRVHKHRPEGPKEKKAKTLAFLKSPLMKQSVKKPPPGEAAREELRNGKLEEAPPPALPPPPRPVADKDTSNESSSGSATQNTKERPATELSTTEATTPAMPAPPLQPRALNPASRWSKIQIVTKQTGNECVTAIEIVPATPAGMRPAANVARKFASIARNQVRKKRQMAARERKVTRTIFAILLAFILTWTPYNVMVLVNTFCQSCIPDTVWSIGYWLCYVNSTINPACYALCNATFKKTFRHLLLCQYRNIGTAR

The nature of test [7]: inhibitors of Sendai virus-induced IRF3 signaling, primary screen, TLR/RLR signaling modifier project, cell-based, Sendai virus stimulus, luciferase, 10K MLSCN set (AID 602276;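 active = inhibition at or above 50% at 10 µM; inactive = inhibition below 50%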;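 note: firefly luciferase from ISG56 promoter only with Renilla not read in this screen; 0% = Sendai virus plus DMSO and 100% = medium plus DMSO without virus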). The settings on record: HEK293 RL24 IRF3 luciferase reporter, at 10 µM, stronger effect = higher value.
Test [8] can be described thus: inhibitors of poly I:C-induced TLR3 signaling, primary screen, cell-based, poly I:C stimulus, luciferase, 10K MLSCN set (AID 602277;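 active = inhibition of the reporter signal at or above 50%; inactive = inhibition below 50%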). The conditions noted are these: HEK293-TLR3 RL24 IRF3 luciferase reporter, at 10 µM, stronger effect = higher value.

For the compound `COc1ccc(Br)cc1C(=O)Nc1nnn(C)n1`, in test [1], the cell count is 383. For the same compound, the inhibition in test [1] was 6.7% (inactive); in test [3], 17% (inactive); in test [7], -19.5% (inactive); in test [8], -34.7% (inactive). For the same compound, in test [2], the inhibition of aggregation was 5.6% (inactive). Also, the results for the nuclei count in test [2] and in test [3] were 102% and 106%, respectively. Besides, the fluorescence slope was -0.51 (inactive) in test [4] and 0.00661 (inactive) in test [6]. Also, the NADPH fluorescence slope in test [5] was 4.6e-05 (inactive).
In the case of `CCn1nccc1C(=O)Nc1nccs1`, the cell count in test [1] came to 392. In addition, the inhibition in test [1] is -0.5% (inactive); in test [3] it was -45.2% (inactive); in test [7] it was 16.4% (inactive); in test [8] it was 9.69% (inactive). In addition, the inhibition of aggregation in test [2] is -32.5% (inactive). Also, the nuclei count amounted to 108% in test [2] and 103% in test [3]. In addition, the fluorescence slope in test [4] is -0.456 (inactive); in test [6], 0.00538 (inactive). Further, the NADPH fluorescence slope in test [5] is -4.4e-05 (inactive).
Turning to `CCOC(=O)c1c(C)oc2ccc(OCC(=O)N(CC)CC)cc12`, the cell count in test [1] came to 422. Also, the inhibition in test [1] is -1.7% (inactive); in test [3] it was -63% (inactive); in test [7] it was 8.2% (inactive); in test [8], 7.27% (inactive). In addition, in test [2], the inhibition of aggregation is -2.3% (inactive). The figures for the nuclei count in test [2] and in test [3] were 95.5% and 104%, respectively. The figures for the fluorescence slope in test [4] and in test [6] were -0.449 (inactive) and 0.00589 (inactive), respectively. The NADPH fluorescence slope in test [5] is -1.9e-05 (inactive).
In the case of `C=C(C)Cn1c(CCNC(=O)CC)nc2ccccc21`, in test [1], the cell count was determined as 494. Moreover, the inhibition in test [1] is -28.5% (inactive); in test [3], -107% (inactive); in test [7] it was 9.76% (inactive); in test [8] it was 14.1% (inactive). Moreover, in test [2], the inhibition of aggregation was 1.3% (inactive). The nuclei count in test [2] was determined as 101%; in test [3], 112%. In addition, the fluorescence slope in test [4] is -0.433 (inactive); in test [6], 0.00575 (inactive). In addition, in test [5], the NADPH fluorescence slope is -6.1e-05 (inactive).
As to `CCC(=O)c1ccc(OCCN2CCOCC2)cc1`, the cell count in test [1] turned out to be 387. Moreover, the inhibition in test [1] is -5.3% (inactive); in test [3], -104% (inactive); in test [7], 6.75% (inactive); in test [8], 7.43% (inactive). Moreover, the inhibition of aggregation in test [2] was -1.8% (inactive). Besides, the nuclei count in test [2] was determined as 107%; in test [3], 120%. Further, the fluorescence slope is -0.566 (inactive) in test [4] and 0.00623 (inactive) in test [6]. Besides, the NADPH fluorescence slope in test [5] is -4.5e-05 (inactive).
For `O=S(=O)(Nc1cccc2ncccc12)c1cccs1`, the cell count in test [1] amounted to 469. Further, the inhibition in test [1] is -38% (inactive); in test [3] it was 39.3% (inactive); in test [7], -7.18% (inactive); in test [8], -3.78% (inactive). For the same compound, the inhibition of aggregation in test [2] was -0.2% (inactive). Moreover, the nuclei count in test [2] is 67.2%; in test [3], 23.8%. Moreover, the values for the fluorescence slope in test [4] and in test [6] were -0.486 (inactive) and 0.0108 (active), respectively. Besides, the NADPH fluorescence slope in test [5] was 2.1e-05 (inactive).
For the compound `COc1ccc(C)cc1NC(=O)CNC(=O)Cn1ccc2ccccc2c1=O`, in test [1], the cell count was determined as 730. The inhibition in test [1] is -14.1% (inactive); in test [3], 21.2% (inactive); in test [7] it was 25.5% (inactive); in test [8] it was 20.3% (inactive). Moreover, the inhibition of aggregation in test [2] is -10.4% (inactive). Besides, the results for the nuclei count in test [2] and in test [3] were 108% and 96.3%, respectively. Moreover, the fluorescence slope was -0.461 (inactive) in test [4] and 0.0048 (inactive) in test [6]. The NADPH fluorescence slope in test [5] is -2.5e-05 (inactive).
For the compound `CCOC(=O)c1[nH]c2ccc(C)cc2c1N=C(C)N(C)C`, in test [1], the cell count is 579. Moreover, the inhibition in test [1] is 5.2% (inactive); in test [3] it was -27.2% (inactive); in test [7], 20.7% (inactive); in test [8], 21.2% (inactive). Further, the inhibition of aggregation in test [2] was -6.9% (inactive). Also, the nuclei count in test [2] was 100%; in test [3], 108%. Besides, the values for the fluorescence slope in test [4] and in test [6] were -0.563 (inactive) and 0.00488 (inactive), respectively. In addition, in test [5], the NADPH fluorescence slope was -6e-05 (inactive).
As to `CCOC(=O)C1CCN(C(=O)CSc2cc(=O)n(CC)c3ccccc23)CC1`, the cell count in test [1] is 378. The inhibition is 2.2% (inactive) in test [1], -26.1% (inactive) in test [3], -0.518% (inactive) in test [7] and 38.8% (inactive) in test [8]. Also, the inhibition of aggregation in test [2] was -0.2% (inactive). Moreover, the results for the nuclei count in test [2] and in test [3] were 110% and 111%, respectively. The fluorescence slope in test [4] was -0.629 (inactive); in test [6] it was 0.00567 (inactive). Moreover, the NADPH fluorescence slope in test [5] is 6.5e-05 (inactive).
For `CCOC(=O)c1cccc(NC(=O)CSc2nc3ccccc3c(=O)n2CC)c1`, the cell count in test [1] was 360. For the same compound, the inhibition is 4.2% (inactive) in test [1], -1.3% (inactive) in test [3], 9.39% (inactive) in test [7] and 18.3% (inactive) in test [8]. Further, in test [2], the inhibition of aggregation was 7.7% (inactive). The nuclei count was determined as 98.9% in test [2] and 104% in test [3]. For the same compound, the fluorescence slope in test [4] was -0.465 (inactive); in test [6], 0.00728 (inactive). For the same compound, the NADPH fluorescence slope in test [5] is 2.3e-05 (inactive).
Take `O=C(CCn1c(=O)c2sccc2n(CC(=O)NCc2ccco2)c1=O)NCc1ccccc1`: in test [1], the cell count worked out at 331. The inhibition in test [1] is -2.4% (inactive); in test [3], -60% (inactive); in test [7], -3.97% (inactive); in test [8], -0.766% (inactive). In addition, the inhibition of aggregation in test [2] was 0% (inactive). Moreover, the nuclei count was 100% in test [2] and 111% in test [3]. For the same compound, the values for the fluorescence slope in test [4] and in test [6] were -0.566 (inactive) and 0.00667 (inactive), respectively. Further, the NADPH fluorescence slope in test [5] is -8.5e-05 (inactive).
For the compound `CN(C)c1nc(Nc2ccc(Cl)cc2)nc(OCC#N)n1`, in test [1], the cell count was 387. The inhibition was -23% (inactive) in test [1], -109% (inactive) in test [3], 24.2% (inactive) in test [7] and 37.1% (inactive) in test [8]. In test [2], the inhibition of aggregation is -6.1% (inactive). For the same compound, the nuclei count in test [2] was determined as 78.6%; in test [3] it was 128%. The fluorescence slope in test [4] was -0.574 (inactive); in test [6], 0.00241 (inactive). Besides, in test [5], the NADPH fluorescence slope was 1.7e-05 (inactive).
On to `Cc1ccc(C(=O)OCC(=O)c2ccc(Cl)s2)s1`, for which the cell count in test [1] amounted to 654. The inhibition in test [1] is -24.7% (inactive); in test [3], -13.1% (inactive); in test [7] it was -26% (inactive); in test [8] it was -58% (inactive). Moreover, the inhibition of aggregation in test [2] was 10.6% (inactive). Further, the values for the nuclei count in test [2] and in test [3] were 86% and 121%, respectively. Further, the results for the fluorescence slope in test [4] and in test [6] were -0.454 (inactive) and 0.00572 (inactive), respectively. Also, in test [5], the NADPH fluorescence slope is 0.000104 (inactive).
Regarding `CN1C(=O)CC(C(=O)Nc2ccc(F)cc2)SC1=Nc1ccc2c(c1)OCO2` (centres undefined), the cell count in test [1] was found to be 715. The inhibition was -5.4% (inactive) in test [1], -15.7% (inactive) in test [3], 16.1% (inactive) in test [7] and 4.96% (inactive) in test [8]. Also, in test [2], the inhibition of aggregation is 11.5% (inactive). The nuclei count came out at 117% in test [2] and 118% in test [3]. The fluorescence slope was -0.269 (inactive) in test [4] and 0.0044 (inactive) in test [6]. In addition, the NADPH fluorescence slope in test [5] was -3.8e-05 (inactive).
